# In PubChem BioAssay AID1242 (PCMD, 2008):
# The campaign covered roughly 120,000 compounds. About 20 (0.02%) were called active.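 The calls were made as follows: active = inhibition above 30.3% in the primary screen of four-compound pools, then above 30% when the compound was retested; inconclusive = passed the primary limit but could not be retested; inactive = the rest.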 The entries come from a sample that favours actives as a whole.
# Experiment: Candida albicans biofilm persister killing – 4-compound mixtures, primary screen (AID 1242);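 also: compounds exposed to preformed 24 h biofilms for 48 h; 0% = untreated biofilm control and 100% = clotrimazole plus chlorhexidine kill blank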
# Details: C. albicans biofilm persisters + clotrimazole, fluorescence viability, primary screen in compound mixtures, stronger effect = higher value
# How it was run: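 Assay system: C. albicans biofilms / Medium: RPMI/MOPS medium, pH 7.0 / Schedule: biofilm formation 24 h, compound exposure 48 h, 37 °C / Measured by: Alamar Blue fluorescence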
# [1] = measured here: individual compound retest, at 61 µM
structure (smiles),measurement,setting,value
CCc1ccc(Nc2nnc(SCC(=O)c3ccc4c(c3)NC(=O)CO4)s2)cc1,inhibition,at 7.6 µM unless noted,10.2% (inactive)
COc1ccc(C(=O)OCC(=O)NCC2CCCO2)cc1[N+](=O)[O-] (centres undefined),inhibition,at 7.6 µM unless noted,12.1% (inactive)
CN(c1ccccc1)S(=O)(=O)c1cc(C(=O)OCC(=O)N2CCN(C(=O)c3ccco3)CC2)ccc1Cl,inhibition,at 7.6 µM unless noted,13.3% (inactive)
COc1cc2c(cc1OC)CC1(CCCCC1)N=C2,inhibition,at 7.6 µM unless noted,4.41% (inactive)
Cc1ccc(C2CC(c3cccc(NS(C)(=O)=O)c3)=NN2S(C)(=O)=O)cc1 (centres undefined),inhibition,at 7.6 µM unless noted,16% (inactive)
COCCC(=O)Nc1ccc2c(c1)CN(C(=O)CCOC)CC2,inhibition,at 7.6 µM unless noted,18% (inactive)
CC(C)(C)c1cc(NC(=O)NN2CCOCC2)nn1-c1c(Cl)cc(Cl)cc1Cl,inhibition,at 7.6 µM unless noted,5.67% (inactive)
C=CCOCCN(C)C1=NS(=O)(=O)c2ccccc21,inhibition,at 7.6 µM unless noted,3.65% (inactive)
CN(C)S(=O)(=O)c1cccc(NC(=O)COC(=O)c2cc(=O)[nH]c(=O)[nH]2)c1,inhibition,at 7.6 µM unless noted,26.1% (inactive)
CCOCCCN(C(=O)Cn1nnc(-c2ccc(OC)c(OC)c2)n1)C(CC)C(=O)NC1CCCC1 (centres undefined),inhibition,at 7.6 µM unless noted,18.7% (inactive)
Cc1cccc(N2CCN(c3ccc(C(N)=O)cc3[N+](=O)[O-])CC2)c1C,inhibition,at 7.6 µM unless noted,16.6% (inactive)
CCOC(=O)C1CCN(CCC(=O)Nc2cccc(C)c2)CC1,inhibition,at 7.6 µM unless noted,9.47% (inactive)
OCCC1CN(Cc2cccc(OC3CCCC3)c2)CCN1Cc1ccsc1 (centres undefined),inhibition,at 7.6 µM unless noted,13.6% (inactive)
CN(C)N(C)C(=O)C(O)(c1ccccc1)c1ccccc1,inhibition,at 7.6 µM unless noted,8.15% (inactive)
CCOc1ccc(NS(=O)(=O)c2ccc(C)c(C(N)=O)c2)cc1,inhibition,at 7.6 µM unless noted,13.4% (inactive)
CCC(C)(C)NC(=O)/C=C/c1cc(OC)c(OC)c(S(=O)(=O)N2CCc3ccccc32)c1,inhibition,at 7.6 µM unless noted,12.1% (inactive)
Cc1ccc(S(=O)(=O)/N=C(/Nc2ccc3[nH]c(=O)[nH]c3c2)c2ccccc2)cc1,inhibition,at 7.6 µM unless noted,25.2% (inactive)
CCCCN(CC)CCNC(=O)CCNC(=O)Cn1ccc2ccccc2c1=O,inhibition,at 7.6 µM unless noted,8.03% (inactive)
CN(CC(O)COc1ccc(S(=O)(=O)N2CCOCC2)cc1Cl)C1CCCCC1 (centres undefined),inhibition,at 7.6 µM unless noted,28.8% (inactive)
Nc1nc(NCC2CCCO2)nc(Nc2ccccc2F)c1[N+](=O)[O-] (centres undefined),inhibition,at 7.6 µM unless noted,13.6% (inactive)
Cn1nc(C(C)(C)C)c([N+](=O)[O-])c1C(N)=O,inhibition,at 7.6 µM,56.6% (inactive)
same,inhibition,[1],-53.4%
O=C1N(c2ccccc2)C(=Nc2ccccc2)SC12CC2,inhibition,at 7.6 µM unless noted,16.8% (inactive)
CCN(CC)CCN(C(=O)c1ccc(N2C(=O)CCC2=O)cc1)c1nc2cc3c(cc2s1)OCO3,inhibition,at 7.6 µM unless noted,4.15% (inactive)
CCC(=O)NC(=S)Nc1ccc(NC(=O)c2ccco2)c(Cl)c1,inhibition,at 7.6 µM unless noted,2.96% (inactive)
O=C(c1cccc([N+](=O)[O-])c1)N1CCN(C(=O)c2ccco2)CC1,inhibition,at 7.6 µM unless noted,0.32% (inactive)
COC(=O)c1cccc(NS(C)(=O)=O)c1,inhibition,at 7.6 µM unless noted,13.2% (inactive)
Cn1ccc(NC(=O)Nc2ccc(Cl)cc2)n1,inhibition,at 7.6 µM unless noted,16.2% (inactive)
Cc1ccc(O)c(NC(=S)NC(=O)COc2ccc(Br)cc2)c1,inhibition,at 7.6 µM unless noted,9.22% (inactive)
CCN(CC)C(=O)C(=O)Nc1cccc(Br)c1,inhibition,at 7.6 µM unless noted,10% (inactive)
COc1ccccc1CNC(=O)CNC(=O)c1cn(-c2ccccc2OC)c(=O)c2ccccc12,inhibition,at 7.6 µM unless noted,24.6% (inactive)
OCCC1CN(Cc2ccc(Oc3ncccn3)cc2)CCN1CCc1ccccc1 (centres undefined),inhibition,at 7.6 µM unless noted,23.9% (inactive)
CC(NCc1nc2ccccc2n1C)C12CC3CC(CC(C3)C1)C2 (centres undefined),inhibition,at 7.6 µM,63.4% (inactive)
same,inhibition,[1],0.64%
O=C(NC(=S)Nc1ccc(S(=O)(=O)Nc2ncccn2)cc1)c1cccc(Br)c1,inhibition,at 7.6 µM unless noted,20.2% (inactive)
Nc1c(N(CCO)C(=O)C2CCCCC2)c(=O)[nH]c(=O)n1Cc1ccccc1,inhibition,at 7.6 µM unless noted,4.09% (inactive)
Cc1cc(C)c(C)c(S(=O)(=O)N[C@@H](C)C(=O)OC(C)C(=O)NC(N)=O)c1C (some centres undefined),inhibition,at 7.6 µM unless noted,14.7% (inactive)
Cc1ccc(S(=O)(=O)/N=C(\N)c2ccc(F)cc2)cc1,inhibition,at 7.6 µM unless noted,3.79% (inactive)
O=C(OCc1ccc([N+](=O)[O-])cc1)c1ccccn1,inhibition,at 7.6 µM unless noted,15% (inactive)
Cc1cc(C)n(-c2ccc(C(=O)O)cc2[N+](=O)[O-])n1,inhibition,at 7.6 µM unless noted,2.45% (inactive)
COc1cc(N/C=C2\CC(=O)NC(C)=C2C#N)cc(OC)c1OC,inhibition,at 7.6 µM unless noted,14.1% (inactive)
O=C(Nc1ccc(F)cc1)N1CCCC(c2nc3c(nnn3Cc3ccccc3Cl)c(=O)[nH]2)C1 (centres undefined),inhibition,at 7.6 µM unless noted,11.9% (inactive)
NC(=O)Cc1nc2scc(-c3ccc(Cl)cc3)c2c(=O)[nH]1,inhibition,at 7.6 µM unless noted,4.85% (inactive)
CC(=O)Nc1ccc(OCC(=O)NCc2ccc(C)cc2)cc1,inhibition,at 7.6 µM unless noted,10.5% (inactive)
COc1ccc(C2NC(=S)NC3=C2CCc2ccccc23)cc1OC (centres undefined),inhibition,at 7.6 µM unless noted,18.9% (inactive)
COc1ccc(Cl)cc1CSc1ncn[nH]1,inhibition,at 7.6 µM unless noted,13.5% (inactive)
COc1cccc(-n2c(=S)sc3c(=O)n(-c4ccccc4OC)c(SCC4OCCO4)nc32)c1,inhibition,at 7.6 µM unless noted,28.1% (inactive)
OC1CCCN(c2ncnc3c2nnn3Cc2c(F)cccc2Cl)C1 (centres undefined),inhibition,at 7.6 µM unless noted,19.6% (inactive)
Cc1cnc(C(=O)OCC(=O)N2CCc3ccccc32)cn1,inhibition,at 7.6 µM unless noted,-4.77% (inactive)
COCCn1c(C)cc(C(=O)CSc2nc3ccccc3c(=O)n2C(C)COC)c1C (centres undefined),inhibition,at 7.6 µM unless noted,8.22% (inactive)
Cc1nc(CNS(=O)(=O)c2cc([N+](=O)[O-])ccc2C)cs1,inhibition,at 7.6 µM unless noted,22.4% (inactive)
CCCCCCCC(=O)OC(CN1CCCCCC1)CN1CCCC1=O (centres undefined),inhibition,at 7.6 µM unless noted,0.73% (inactive)
COc1ccccc1N1CCN(C(=O)CSc2ncnc3c2cnn3-c2ccc(C)c(C)c2)CC1,inhibition,at 7.6 µM unless noted,19.7% (inactive)
CCOc1cc(C2C(C(=O)OC(C)C)=C(C)NC3=C2C(=O)CCC3)cc([N+](=O)[O-])c1O (centres undefined),inhibition,at 7.6 µM unless noted,16.6% (inactive)
